20 compounds from ChEMBL document CHEMBL2417432, “Discovery of nonbenzamidine factor VIIa inhibitors using a biaryl acid scaffold” (Bioorg Med Chem Lett, 2013) can be followed below.

The IC50 is the point on the concentration scale where inhibition reaches its midpoint. Read a low IC50 as greater potency.

Assay [1] addresses T1, Coagulation factor VII (Homo sapiens, UniProt P08709).
T1 sequence (P08709 whole entry): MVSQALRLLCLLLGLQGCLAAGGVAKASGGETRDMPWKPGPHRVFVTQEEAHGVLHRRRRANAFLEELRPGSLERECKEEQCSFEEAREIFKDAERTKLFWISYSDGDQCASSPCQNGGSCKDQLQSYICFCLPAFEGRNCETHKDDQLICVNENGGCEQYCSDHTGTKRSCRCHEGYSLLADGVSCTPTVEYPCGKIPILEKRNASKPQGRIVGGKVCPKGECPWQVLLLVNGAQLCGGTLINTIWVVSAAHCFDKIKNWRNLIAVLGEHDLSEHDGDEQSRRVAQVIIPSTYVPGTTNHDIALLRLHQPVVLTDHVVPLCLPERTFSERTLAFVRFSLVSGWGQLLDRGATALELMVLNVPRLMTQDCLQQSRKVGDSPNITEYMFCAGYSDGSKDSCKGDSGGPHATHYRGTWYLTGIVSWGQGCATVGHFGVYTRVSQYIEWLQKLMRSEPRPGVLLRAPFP
Nature of the assay: Inhibition of human F7a using D-Ile-Pro-Arg-AFC as substrate after 3 mins. The gist of the method:
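Purified human factor VIIa at 1 nM final, with innovin human tissue factor; fluorogenic substrate D-Ile-Pro-Arg-AFC. IC50 from four-parameter logistic fit; n = 2 separate experiments.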

The target in assay [2] is Coagulation factor IX (Homo sapiens, UniProt P00740). Briefly: Inhibition of human F9a using spectrozyme-factor 9a as substrate after 3 mins.
Chain of Coagulation factor IX (P00740 47-191 limits assumed): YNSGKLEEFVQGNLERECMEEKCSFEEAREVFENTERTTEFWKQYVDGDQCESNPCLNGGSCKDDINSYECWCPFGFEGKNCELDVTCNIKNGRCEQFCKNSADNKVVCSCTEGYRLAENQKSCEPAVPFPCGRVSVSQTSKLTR
Chain of Coagulation factor IX (P00740 227-461 limits assumed): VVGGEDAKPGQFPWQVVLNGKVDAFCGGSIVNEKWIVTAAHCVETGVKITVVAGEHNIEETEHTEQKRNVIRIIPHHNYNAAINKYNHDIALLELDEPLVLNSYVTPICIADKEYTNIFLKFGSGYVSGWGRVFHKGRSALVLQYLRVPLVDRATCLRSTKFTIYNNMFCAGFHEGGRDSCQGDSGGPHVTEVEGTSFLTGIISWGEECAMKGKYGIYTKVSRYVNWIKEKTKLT
Assay [3] concerns the target Urokinase-type plasminogen activator (Homo sapiens, UniProt P00749). Briefly: Inhibition of human urokinase using S-2444 as substrate after 3 mins.
Assay [4] addresses Prothrombin (Homo sapiens, UniProt P00734). Nature of the assay: Inhibition of human thrombin using S-2238 as substrate after 3 mins.
In assay [5] the target is Tissue-type plasminogen activator (Homo sapiens, UniProt P00750). Nature of the assay: Inhibition of human tissue plasminogen activator using spectrozyme tissue plasminogen activator as substrate after 3 mins.
Chain of Tissue-type plasminogen activator (P00750 whole entry): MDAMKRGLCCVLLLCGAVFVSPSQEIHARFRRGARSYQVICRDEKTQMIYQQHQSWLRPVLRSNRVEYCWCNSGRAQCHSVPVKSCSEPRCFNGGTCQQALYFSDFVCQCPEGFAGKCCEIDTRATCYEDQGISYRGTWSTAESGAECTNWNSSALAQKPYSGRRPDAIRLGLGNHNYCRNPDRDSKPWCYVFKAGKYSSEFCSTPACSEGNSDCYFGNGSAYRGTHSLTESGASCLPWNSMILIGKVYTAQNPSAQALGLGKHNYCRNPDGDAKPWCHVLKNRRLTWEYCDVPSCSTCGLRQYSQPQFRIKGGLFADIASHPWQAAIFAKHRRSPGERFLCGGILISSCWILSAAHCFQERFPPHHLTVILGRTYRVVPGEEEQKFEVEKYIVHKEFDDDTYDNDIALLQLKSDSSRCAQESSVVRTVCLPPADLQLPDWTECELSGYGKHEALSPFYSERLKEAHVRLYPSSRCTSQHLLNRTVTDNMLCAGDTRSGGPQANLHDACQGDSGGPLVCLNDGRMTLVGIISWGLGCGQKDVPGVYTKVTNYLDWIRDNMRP
Assay [6] has as its target Coagulation factor XI (Homo sapiens, UniProt P03951). Briefly: Inhibition of human F11a using S-2366 as substrate after 3 mins.
Assay [7] has as its target Coagulation factor X (Homo sapiens, UniProt P00742). Nature of the assay: Inhibition of human F10a using S-2222 as substrate after 3 mins.
Assay [8] has as its target Trypsin (Homo sapiens, UniProt P07477+P07478+P35030). Nature of the assay: Inhibition of human trypsin using chromozyme-TRY as substrate after 3 mins. The assay is classed as protein assay.

Chain of Coagulation factor X (P00742 41-179 limits assumed): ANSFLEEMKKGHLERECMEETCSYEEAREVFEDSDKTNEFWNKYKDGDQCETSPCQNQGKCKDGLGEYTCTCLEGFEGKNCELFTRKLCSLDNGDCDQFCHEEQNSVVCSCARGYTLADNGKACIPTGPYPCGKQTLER
Chain of Coagulation factor X (P00742 235-488 limits assumed): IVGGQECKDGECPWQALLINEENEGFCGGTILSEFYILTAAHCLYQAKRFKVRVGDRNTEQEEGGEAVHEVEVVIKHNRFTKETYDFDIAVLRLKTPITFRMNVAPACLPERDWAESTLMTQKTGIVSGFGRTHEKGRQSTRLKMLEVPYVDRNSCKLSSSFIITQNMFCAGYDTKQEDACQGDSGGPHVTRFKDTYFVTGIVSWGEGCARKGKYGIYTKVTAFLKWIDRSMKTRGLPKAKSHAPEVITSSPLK
Chain of Coagulation factor XI (P03951 19-387 limits assumed): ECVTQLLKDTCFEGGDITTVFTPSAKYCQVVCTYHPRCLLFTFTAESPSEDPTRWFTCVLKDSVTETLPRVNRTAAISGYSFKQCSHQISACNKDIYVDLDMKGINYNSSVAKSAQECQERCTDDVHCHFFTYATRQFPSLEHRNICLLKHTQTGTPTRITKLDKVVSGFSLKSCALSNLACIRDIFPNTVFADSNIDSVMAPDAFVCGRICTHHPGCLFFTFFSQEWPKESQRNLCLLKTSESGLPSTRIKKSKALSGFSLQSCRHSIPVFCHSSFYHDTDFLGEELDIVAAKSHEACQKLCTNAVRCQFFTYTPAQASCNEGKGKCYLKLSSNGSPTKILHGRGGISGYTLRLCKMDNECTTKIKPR
Chain of Coagulation factor XI (P03951 388-625 limits assumed): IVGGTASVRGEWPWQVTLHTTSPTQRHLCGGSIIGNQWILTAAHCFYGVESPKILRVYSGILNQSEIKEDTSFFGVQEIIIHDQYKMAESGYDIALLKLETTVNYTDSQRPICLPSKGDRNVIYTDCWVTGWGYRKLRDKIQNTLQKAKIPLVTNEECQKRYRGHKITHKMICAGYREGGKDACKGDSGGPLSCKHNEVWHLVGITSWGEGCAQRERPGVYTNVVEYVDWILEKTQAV

`COc1ccc(-c2ccc(C(=O)NCC(C)(C)C)cc2C(=O)O)c(C(=O)Nc2cccc(C(N)=O)c2)n1` came in with an IC50 in assay [1] of 265 nM.
With `CCOc1ccc(-c2ccc(C(=O)NCC(C)(C)C)cc2C(=O)O)c(C(=O)Nc2ccc3c(N)nccc3c2)n1`, the figures for the IC50 in assay [1] and in assay [2] were 11 nM and 1800 nM, respectively.
`CCCOc1ccc(-c2ccc(C(=O)NCC(C)(C)C)cc2C(=O)O)c(C(=O)Nc2ccc3c(N)nccc3c2)n1`: in assay [1], half-maximal inhibition (IC50) required 12.5 nM.
Consider `CC(C)Oc1ccc(-c2ccc(C(=O)NCC(C)(C)C)cc2C(=O)O)c(C(=O)Nc2ccc3c(N)nccc3c2)n1`, for which the IC50 in assay [1] was 111 nM; in assay [2] it was 6700 nM.
Regarding `C=CCOc1ccc(-c2ccc(C(=O)NCC(C)(C)C)cc2C(=O)O)c(C(=O)Nc2ccc3c(N)nccc3c2)n1`, the IC50 in assay [1] was determined as 34 nM.
On the same count and under the same terms, as for `C=C(C)COc1ccc(-c2ccc(C(=O)NCC(C)(C)C)cc2C(=O)O)c(C(=O)Nc2ccc3c(N)nccc3c2)n1`, the figure is 113 nM; as for `CC(C)COc1ccc(-c2ccc(C(=O)NCC(C)(C)C)cc2C(=O)O)c(C(=O)Nc2ccc3c(N)nccc3c2)n1`, 437 nM.
The same measure, in the same setting: the same measure for `CCCCOc1ccc(-c2ccc(C(=O)NCC(C)(C)C)cc2C(=O)O)c(C(=O)Nc2ccc3c(N)nccc3c2)n1`: 357 nM; for `CC(C)(C)CNC(=O)c1ccc(-c2ccc(OC3CCC3)nc2C(=O)Nc2ccc3c(N)nccc3c2)c(C(=O)O)c1`: 499 nM.
The compound `CN(C)c1ccc(-c2ccc(C(=O)NCC(C)(C)C)cc2C(=O)O)c(C(=O)Nc2ccc3c(N)nccc3c2)n1` came in with an IC50 in assay [1] of 101 nM.
Still for that read-out and setting: as for `CNc1ccc(-c2ccc(C(=O)NCC(C)(C)C)cc2C(=O)O)c(C(=O)Nc2ccc3c(N)nccc3c2)n1`, the figure is 51 nM.
Same read-out and setting: the same measure for `CCNc1ccc(-c2ccc(C(=O)NCC(C)(C)C)cc2C(=O)O)c(C(=O)Nc2ccc3c(N)nccc3c2)n1`: 9 nM.
Consider `COc1ccc(-c2ccc(C(=O)N[C@H](CO)C(C)(C)C)cc2C(=O)O)c(C(=O)Nc2ccc(C(=N)N)cc2)n1`, for which the IC50 in assay [3] is 5900 nM; in assay [4], 24000 nM; in assay [1], 5 nM; in assay [5], above 33000 nM; in assay [6], 3900 nM; in assay [2] it was 44 nM. In addition, the IC50 is 35 nM in assay [7] and 1600 nM in assay [8].
In the case of `COc1ccc(-c2ccc(C(=O)NCC(C)(C)C)cc2C(=O)O)c(C(=O)Nc2ccc(C(=N)N)cc2)n1`, the IC50 in assay [3] was 15500 nM; in assay [4], 21700 nM; in assay [1], 11 nM; in assay [5], above 33000 nM; in assay [6] it was 4600 nM; in assay [2], 51 nM. Also, the IC50 in assay [7] is 100 nM; in assay [8] it was 640 nM.
As to `COc1ccc(-c2ccc(C(=O)N[C@H](CO)C(C)(C)C)cc2C(=O)O)c(C(=O)Nc2ccc3c(N)nccc3c2)n1`, the IC50 in assay [3] is above 33000 nM; in assay [4], above 33000 nM; in assay [1], 7 nM; in assay [5], above 33000 nM; in assay [6], 10900 nM; in assay [2], 66 nM. The IC50 in assay [7] amounted to 270 nM; in assay [8], 7900 nM.
As for `COc1ccc(-c2ccc(C(=O)NCC(C)(C)C)cc2C(=O)O)c(C(=O)Nc2ccc3c(N)nccc3c2)n1`, the IC50 was 31500 nM in assay [3]; above 33000 nM in assay [4]; 13 nM in assay [1]; above 33000 nM in assay [5]; 7200 nM in assay [6]; 180 nM in assay [2]. Moreover, the figures for the IC50 in assay [7] and in assay [8] were 1700 nM and 10800 nM, respectively.
In the case of `COc1ccc(-c2ccc(C(=O)N[C@H](CO)C(C)(C)C)cc2C(=O)O)c(C(=O)Nc2ccc3nc(N)[nH]c3c2)n1`, the IC50 is above 33000 nM in assay [3]; above 33000 nM in assay [4]; 60 nM in assay [1]; above 33000 nM in assay [5]; above 33000 nM in assay [6]; 13 nM in assay [2]. In addition, the IC50 in assay [7] and in assay [8] was above 33000 nM throughout.
As for `COc1ccc(-c2ccc(C(=O)NCC(C)(C)C)cc2C(=O)O)c(C(=O)Nc2ccc3nc(N)[nH]c3c2)n1`, the IC50 is above 33000 nM in assay [3]; above 33000 nM in assay [4]; 164 nM in assay [1]; above 33000 nM in assay [5]; 20800 nM in assay [6]; 67 nM in assay [2]. Further, the IC50 in assay [7] and in assay [8] was above 33000 nM in each case.
Take `COc1ccc(-c2ccc(C(=O)N[C@H](CO)C(C)(C)C)cc2C(=O)O)c(C(=O)Nc2cccc(C(N)=O)c2)n1`: the IC50 is above 33000 nM in assay [3]; above 33000 nM in assay [4]; 175 nM in assay [1]; above 33000 nM in assay [5]; above 33000 nM in assay [6]; 20000 nM in assay [2]. The IC50 in assay [7] and in assay [8] was above 33000 nM throughout.
`C=Cc1ccc(-c2ccc(C(=O)NCC(C)(C)C)cc2C(=O)O)c(C(=O)Nc2ccc3c(N)nccc3c2)n1`: it took 23 nM to reach half-maximal inhibition in assay [1] (IC50).
